PAFAH1B2 FP inh: PAFAH1B2 enzyme inhibitors, primary screen, biochemical, fluorescence polarization, human; Platelet-activating factor acetylhydrolase IB subunit alpha2 (Homo sapiens), P68402; recombinant PAFAH1B2, FP-rhodamine activity probe; inhibition, % at 3.39 µM; actives 1.2% (n = 340,000); AID 492953, 2010;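 active means inhibition above the mean of all tested compounds plus 3 SD, cut at about 24% in these data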;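 further: 0% = enzyme with DMSO and 100% = wells lacking PAFAH1B2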
pPAFAH inh: pPAFAH enzyme inhibitors, primary screen, biochemical, fluorescence polarization, human. actives 1.5% (n = 330,000). Platelet-activating factor acetylhydrolase (Homo sapiens), Q13093. AID 463082, 2010. recombinant pPAFAH, FP-rhodamine probe fluorescence polarization. inhibition, % at 3.39 µM;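 active means inhibition above the mean inhibition across the screen plus 3 SD, cut at about 25% in these data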;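 further: inhibitors block binding of the rhodamine activity-based probe so polarization drops; 0% = enzyme with DMSO and 100% = wells lacking pPAFAH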
PAFAH1B3 inh: PAFAH1B3 enzyme inhibitors, primary screen, biochemical, fluorescence polarization, human; Platelet-activating factor acetylhydrolase IB subunit alpha1 (Homo sapiens), Q15102; recombinant PAFAH1B3, FP-rhodamine probe; inhibition, % at 3.39 µM; actives 0.28% (n = 340,000);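 active means inhibition above the screen-wide average of all tested compounds plus 3 SD, cut at about 25% in these data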;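 further: 0% = enzyme with DMSO only and 100% = wells lacking PAFAH1B3 protein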
Target sequence (Q15102 whole entry, looked up): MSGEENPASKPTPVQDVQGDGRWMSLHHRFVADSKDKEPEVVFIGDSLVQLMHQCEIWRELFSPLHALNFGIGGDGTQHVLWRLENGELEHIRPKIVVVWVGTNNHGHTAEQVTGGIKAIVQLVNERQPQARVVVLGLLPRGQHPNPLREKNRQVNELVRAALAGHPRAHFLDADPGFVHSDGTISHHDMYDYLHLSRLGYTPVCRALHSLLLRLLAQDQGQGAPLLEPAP
PAFAH2 inh: PAFAH2 enzyme inhibitors, primary screen, biochemical, fluorescence polarization, human. actives 0.99% (n = 340,000). recombinant PAFAH2, FP-rhodamine activity probe. inhibition, % at 3.39 µM;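 active means inhibition above the mean over all tested compounds plus 3 SD, cut at about 30% in these data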;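 further: inhibitors block probe labeling of enzyme so polarization drops; 0% = enzyme with DMSO and 100% = wells lacking PAFAH2 protein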
ARFGAP1 inhibitor: inhibitors of rat ARFGAP1 GAP activity, primary screen, biochemical, fluorescence polarization, GDP tracer | ADP-ribosylation factor GTPase-activating protein 1 (Rattus norvegicus), Q62848 | Arfgap1-stimulated ARF1 GTP hydrolysis, GDP FP detection | inhibition, % at 16.5 µM | actives 0.26% (n = 360,000);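 active means inhibition above a per-plate limit, mean inhibition of low control wells plus 3 SD, cut at about 25% in these data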;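 further: 0% = DMSO wells with enzyme and 100% = wells lacking Arfgap1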
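Material – truncated rat Arfgap1 GAP domain · Buffer or medium – HEPES-based buffer, pH 7.5 · Reagent – human ARF1(Δ1-17)-GTP substrate · Dosing – 16.5 µM single point, 1.26% DMSO · Schedule – GTP hydrolysis reaction 2 h at 25 °C · Technique – GDP detection by fluorescence polarization · Benchmarks – No-Arfgap1 wells (100%) versus DMSO full-reaction wells (0%) · Repeats – single replicate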
ASAP1 GAP inh: inhibitors of human ASAP1 ArfGAP activity, primary screen, biochemical, fluorescence polarization. Arf-GAP with SH3 domain, ANK repeat and PH domain-containing protein 1 (Homo sapiens), …. ASAP1-stimulated ARF1 GTP hydrolysis, GDP FP detection. inhibition, % at 16.5 µM. actives 0.19% (n = 360,000). AID 624377, 2012; in the data active means inhibition above about 25%;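 further: 0% = vehicle with enzyme and substrate and 100% = no enzyme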
Target sequence (Q9ULH1 325-724 limits assumed): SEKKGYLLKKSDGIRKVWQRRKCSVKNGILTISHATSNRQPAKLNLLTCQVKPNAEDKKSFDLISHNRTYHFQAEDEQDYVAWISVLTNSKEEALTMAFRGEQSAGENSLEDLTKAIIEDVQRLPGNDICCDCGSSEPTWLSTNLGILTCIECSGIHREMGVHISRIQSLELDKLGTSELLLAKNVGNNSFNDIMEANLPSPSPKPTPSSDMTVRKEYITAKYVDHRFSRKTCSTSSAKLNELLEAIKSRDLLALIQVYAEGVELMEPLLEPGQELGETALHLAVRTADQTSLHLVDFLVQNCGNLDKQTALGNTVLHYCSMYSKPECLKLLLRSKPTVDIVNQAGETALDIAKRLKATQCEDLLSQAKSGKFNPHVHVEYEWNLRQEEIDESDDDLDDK
* = called active by the depositor; · = not tested or not shown. Sampled rows, rich in hits. Any-hit rate of the full collection: about 2.7%.

SMILES | PAFAH1B2 FP inh | pPAFAH inh | PAFAH1B3 inh | PAFAH2 inh | ARFGAP1 inhibitor | ASAP1 GAP inh
C[C@@H]1CN([C@@H](C)CO)C(=O)CCCn2nncc2CO[C@H]1CN(C)S(=O)(=O)c1ccc(-c2ccccc2)cc1 | · | · | · | · | -2 | -3
Cn1c(=O)oc2cc(S(=O)(=O)NCCC(=O)NCCc3ccc(Cl)cc3)ccc21 | 32* | 14 | 1 | -4 | 7 | 12
Cc1sc(NC(=O)CCCC(=O)O)c(C(N)=O)c1-c1ccccc1 | -2 | 1 | -1 | 2 | 10 | -1
COc1ccc(/C=C2\SC(=S)N(CCC(=O)Nc3ccccc3C(=O)O)C2=O)cc1 | -4 | -3 | 8 | 1 | 4 | -3
Nc1ccc(NC(=O)c2ccccc2)c2c1C(=O)c1ccccc1C2=O | -3 | 2 | 3 | -3 | 2 | -8
O=C(COC(=O)C12CC3CC(CC(Br)(C3)C1)C2)Nc1ccc2[nH]c(=O)[nH]c2c1 | 37* | 7 | 2 | 3 | 11 | 12
Cc1ccc(C)c(OCCn2cc(C(=O)O)c3ccccc32)c1 | · | 3 | · | · | 7 | 7
CCOc1c2ccc(C(=O)NCCc3ccc(C)cc3)cc2nn1CC | 6 | 11 | 2 | -6 | -9 | 0
Cc1cc(-c2ccccc2)c2ccc(NC(=O)C(C)(C)C)nc2n1 | 33* | 9 | 14 | -13 | 9 | 15
C[C@H](CO)N1C[C@H](C)[C@@H](CN(C)S(=O)(=O)c2ccc(F)cc2)Oc2c(NC(=O)Nc3ccc(C(F)(F)F)cc3)cccc2C1=O | 24* | 7 | -24 | -30 | -5 | -9
CCC(C)Sc1ccc(-c2nc3ccc(C)cn3c2NCc2ccccc2)cc1OC (stereo not drawn) | 10 | 27* | 2 | 9 | · | ·
CN(Cc1ccccc1)C(=O)c1ccc(NC(=O)Cc2ccc(NC(=O)C3CCN(S(=O)(=O)c4cccc([N+](=O)[O-])c4)CC3)cc2)cc1 | -7 | · | -17 | -21 | 2 | 9
CCOC(=O)C1=C(O)/C(=C\c2ccc(CNS(=O)(=O)c3ccc(Br)cc3)o2)N=C1C | 8 | 28* | 10 | -3 | 4 | 12
O=C(O)C/C(=C\c1cc2c(cc1Br)OCO2)c1nc2ccccc2s1 | 73* | 3 | -2 | 8 | -8 | 3
CCN(C1CCCCC1)S(=O)(=O)c1ccc(S(=O)(=O)N2CCN(CCC#N)CC2)cc1 | 25* | 1 | 11 | 3 | 4 | 3
CC(=O)Oc1ccc2c(=O)c(Oc3ccccc3)coc2c1OC(C)=O | -1 | 31* | -1 | 46* | -10 | 2
Cc1cc2c(cc1C)NC(C)CC(=O)N2 (stereo not drawn) | 2 | · | 7 | 4 | -4 | -3
CCCOc1ccc2c(c1)C(=NN=C(N)N)c1cc(OCCC)ccc1-2 | 6 | 14 | 11 | 1 | 15 | 14
N#CCSc1ncnc2ccccc12 | 11 | 2 | 6 | 2 | 6 | 9
Cc1ccccc1C(=O)O/N=C(\N)c1cccc([N+](=O)[O-])c1 | 3 | 0 | 9 | -2 | -3 | 2
COC(=O)c1ccc(C(c2c(C)n(C)n(-c3ccccc3)c2=O)c2c(C)n(C)n(-c3ccccc3)c2=O)cc1 | 9 | 1 | 4 | -16 | 2 | -1
O=C(COC(=O)Cc1ccsc1)Nc1ccccc1 | -3 | 27* | 12 | 15 | -4 | -20
Oc1ccc(Br)cc1/C=N/n1c(COc2ccccc2)n[nH]c1=S | 28* | · | 0 | 10 | 7 | 6
CC(=O)Nc1ccc2nc(NS(=O)(=O)c3ccc(C)cc3)sc2c1 | 6 | 26* | 14 | 1 | 2 | 16
Cc1ccc(C2=C(O)C(=O)C(c3ccc(C)cc3)=C(O)C2=O)cc1 | 41* | · | 65* | 63* | -9 | -4
SMILES | PAFAH1B2 FP inh | pPAFAH inh | PAFAH1B3 inh | PAFAH2 inh | ARFGAP1 inhibitor | ASAP1 GAP inh
O=C1N[C@@H](Cc2ccccc2)COC(=O)[C@@H](Cc2ccc(F)cc2)C/C=C\C[C@@H]1CC(=O)N(CCO)Cc1ccccc1 | 41* | 9 | -2 | 1 | 12 | -4
O=S1(=O)c2ccc(Br)cc2OC2CCCN1C2 (stereo not drawn) | · | · | · | · | 7 | 5
Cc1ccc(C)c(OCCC(=O)Nc2ccccc2C(=O)NC2CC2)c1 | 2 | 4 | 5 | 3 | 8 | 15
O=C(NCc1cccnc1)c1ccc(-c2cccc(Cl)c2Cl)o1 | -3 | 8 | 5 | 3 | 3 | 22
COC(=O)c1cc2c(c3c4cc(F)ccc4n(S(=O)(=O)c4ccc(C)cc4)c13)C(=O)N(Cc1ccccc1)C2 | · | · | · | · | 2 | 0
COc1ccc(CCNC(=O)C2CCN(S(=O)(=O)c3ccc(Cl)cc3)CC2)cc1OC | 9 | 2 | 9 | -1 | 13 | -3
COC[C@@H](O)[C@H]1OCc2cc(OC)ccc2[C@@H]1/C=C/c1ccccc1 | · | · | · | · | 2 | 0
COc1ccc(-c2n[nH]c(C)c2-c2ccc(Cl)cc2)c(O)c1OC | 6 | 32* | 4 | -1 | 7 | -5
COCCN(Cc1ccc(OC)cc1)c1c(C)nc2ccc(C(=O)Nc3ccc(NC(C)=O)cc3)cn12 | · | · | · | · | 9 | -6
CCN(CC)CCN(C(=O)c1ccc(S(=O)(=O)N(CC)c2ccccc2)cc1)c1nc2c(OC)ccc(OC)c2s1 | 31* | 4 | -5 | -3 | -4 | -8
Cc1ccccc1NS(=O)(=O)c1ccc(C(=O)N2CC(C)OC(C)C2)cc1 (stereo not drawn) | 9 | 13 | 6 | 6 | 7 | -1
Cn1cc(C(=O)c2cccc(Cl)c2Cl)cc1C(=O)O | 1 | 4 | 2 | 4 | 5 | -19
O=S(=O)(NCc1ccccc1)c1ccc(Br)s1 | 17 | · | -4 | -4 | 11 | -7
O=C(Nc1nnc(-c2ccc3c(c2)CCCC3)o1)C1COc2ccccc2O1 (stereo not drawn) | 0 | 31* | 7 | 3 | 6 | -6
Cc1ccc(NS(=O)(=O)c2ccc3c(c2)C(=O)c2ccccc2C3=O)c(C)c1 | 2 | 32* | 12 | 11 | 12 | 0
COc1ccc(NS(=O)(=O)c2ccc(N3CCCC3)c(NC(=S)Nc3cccc(S(=O)(=O)N(C)C)c3)c2)cc1 | · | 33* | · | · | · | ·
CC1CCC(C(C)C)C(OC(=O)CSc2nnc(N)s2)C1 (stereo not drawn) | 27* | -2 | 2 | 7 | -3 | 0
O=C(N[C@H](C(=O)N1CCC[C@H]1C(=O)NCCc1ccccc1Cl)c1ccccc1)c1ccco1 | · | · | · | · | -8 | -7

Screens deposited in PubChem BioAssay by The Scripps Research Institute Molecular Screening Center.
